Assay results reported in ChEMBL document CHEMBL5247578, “Effective synthesis of benzimidazoles-imidazo[1,2-a]pyrazine conjugates: A comparative study of mono-and bis-benzimidazoles for antitumor activity” (Eur J Med Chem, 2019).

Legend:
MDA-MB-435 [1] = test: Antiproliferative activity against human MDA-MB-435 cells assessed as cell growth at 0.00001 M incubated for 48 hrs by SRB assay relative to control; format: functional; conditions: read-out: Activity
NCI/ADR-RES = test: Antiproliferative activity against human NCI/ADR-RES cells assessed as cell growth at 0.00001 M incubated for 48 hrs by SRB assay relative to control; format: functional; conditions: read-out: Activity
HCT-15 = test: Antiproliferative activity against human HCT-15 cells assessed as cell growth at 0.00001 M incubated for 48 hrs by SRB assay relative to control; format: functional; conditions: read-out: Activity
Summary of the method: (§1)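 NCI-60 five-dose screen (10^-4 to 10^-8 M). Cells grown in RPMI 1640 with 5% FBS and 2 mM L-glutamine, plated at 5,000-40,000 cells/well and preincubated 24 h. Drug given from DMSO stock, then 48 h at 37 °C, 5% CO2. For adherent lines, cells fixed with cold TCA, SRB-stained and read at 515 nm. Percent growth taken against time-zero and untreated control.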

MDA-MB-231 = test: Antiproliferative activity against human MDA-MB-231 cells assessed as cell growth at 0.00001 M incubated for 48 hrs by SRB assay relative to control; format: functional; conditions: read-out: Activity
COLO 205 = test: Antiproliferative activity against human COLO 205 cells assessed as cell growth at 0.00000001 M incubated for 48 hrs by SRB assay relative to control; format: functional; conditions: dose 10 nM, read-out: Activity
Summary of the method: (§2)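 NCI-60 five-dose screen over 10^-4–10^-8 M (10-fold dilutions). Cells grown in RPMI 1640 with 5% FBS and 2 mM L-glutamine, seeded at 5,000–40,000 cells/well and preincubated 24 h. Drug from DMSO stock, 48 h at 37 °C, 5% CO2. Adherent cells TCA-fixed and stained with 0.4% SRB; A515 read. Percent growth = (Ti−Tz)/(C−Tz)×100, or (Ti−Tz)/Tz×100 when Ti<Tz.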

RPMI-8226 = test: Antiproliferative activity against human RPMI-8226 cells assessed as cell growth at 0.0000001 M incubated for 48 hrs by SRB assay relative to control; format: functional; conditions: dose 100 nM, read-out: Activity
CAKI-1 [2] = test: Antiproliferative activity against human CAKI-1 cells assessed as cell growth at 0.0000001 M incubated for 48 hrs by SRB assay relative to control; format: functional; conditions: dose 100 nM, read-out: Activity; summary of the method: as §2
CCRF-CEM [3] = test: Antiproliferative activity against human CCRF-CEM cells assessed as cell growth at 0.00000001 M incubated for 48 hrs by SRB assay relative to control; format: functional; conditions: dose 10 nM, read-out: Activity; summary of the method: as §2
Calf thymus DNA = test: Binding affinity to calf thymus DNA assessed as DNA intercalation by measuring Stem-Volmer quenching constant at temperature of 298 K by fluorescence spectroscopic method; format: nucleic-acid assay; conditions: Bos taurus
SK-MEL-28 = test: Antiproliferative activity against human SK-MEL-28 cells assessed as cell growth at 0.0001 M incubated for 48 hrs by SRB assay relative to control; format: functional; conditions: read-out: Activity
UACC-257 = test: Antiproliferative activity against human UACC-257 cells assessed as cell growth at 0.0001 M incubated for 48 hrs by SRB assay relative to control; format: functional; conditions: read-out: Activity
U-251 = test: Antiproliferative activity against human U-251 cells assessed as cell growth at 0.0000001 M incubated for 48 hrs by SRB assay relative to control; format: functional; conditions: dose 100 nM, read-out: Activity
ACHN = test: Antiproliferative activity against human ACHN cells assessed as cell growth inhibition by measuring lethal concentration incubated for 48 hrs by sulforhodamine B assay; format: functional; conditions: read-out: LC50 (the source's name)
PC-3 = test: Antiproliferative activity against human PC-3 cells assessed as cell growth at 0.000001 M incubated for 48 hrs by SRB assay relative to control; format: functional; conditions: read-out: Activity
MDA-MB-435 [4] = test: Antiproliferative activity against human MDA-MB-435 cells assessed as cell growth at 0.00000001 M incubated for 48 hrs by SRB assay relative to control; format: functional; conditions: dose 10 nM, read-out: Activity
NCI-H460 = test: Antiproliferative activity against human NCI-H460 cells assessed as cell growth at 0.0000001 M incubated for 48 hrs by SRB assay relative to control; format: functional; conditions: dose 100 nM, read-out: Activity
CCRF-CEM [5] = test: Growth inhibition against human CCRF-CEM cells incubated for 48 hrs by sulforhodamine B assay; format: functional
OVCAR-5 = test: Antiproliferative activity against human OVCAR-5 cells assessed as cell growth at 0.0001 M incubated for 48 hrs by SRB assay relative to control; format: functional; conditions: read-out: Activity
Hs-578T = test: Antiproliferative activity against human Hs-578T cells assessed as cell growth at 0.00001 M incubated for 48 hrs by SRB assay relative to control; format: functional; conditions: read-out: Activity
Summary of the method: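 NCI-60 five-dose mode, 10^-4 to 10^-8 M in 10-fold steps. RPMI 1640, 5% FBS, 2 mM L-glutamine; 24 h preincubation, then 48 h drug exposure at 37 °C. Stocks in DMSO at 400× the top concentration, diluted in medium with gentamicin. TCA fixation, SRB staining, absorbance at 515 nm. Percent growth from time-zero (Tz), control (C) and test (Ti) readings.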

BT-549 = test: Antiproliferative activity against human BT-549 cells assessed as cell growth at 0.00001 M incubated for 48 hrs by SRB assay relative to control; format: functional; conditions: read-out: Activity; summary of the method: as §2
Malme-3M = test: Growth inhibition against human Malme-3M cells incubated for 48 hrs by sulforhodamine B assay; format: functional
CAKI-1 [6] = test: Growth inhibition against human CAKI-1 cells incubated for 48 hrs by sulforhodamine B assay; format: functional
UO-31 [7] = test: Antiproliferative activity against human UO-31 cells assessed as cell growth at 0.000001 M incubated for 48 hrs by SRB assay relative to control; format: functional; conditions: read-out: Activity
SNB-19 = test: Antiproliferative activity against human SNB-19 cells assessed as cell growth inhibition by measuring lethal concentration incubated for 48 hrs by sulforhodamine B assay; format: functional; conditions: read-out: LC50 (the source's name)
Summary of the method: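 NCI-60 five-dose screen (10^-4 to 10^-8 M, 10-fold dilutions; DMSO stocks). Cells in RPMI 1640 with 5% FBS and 2 mM L-glutamine, preincubated 24 h, then exposed 48 h at 37 °C, 5% CO2. Fixed with cold TCA, stained with 0.4% SRB, absorbance read at 515 nm. Time-zero plates used as reference. LC50 taken from [(Ti-Tz)/Tz]×100 […].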

UO-31 [8] = test: Growth inhibition against human UO-31 cells assessed as total growth inhibitory concentration incubated for 48 hrs by sulforhodamine B assay; format: functional
SN12C = test: Antiproliferative activity against human SN12C cells assessed as cell growth at 0.00001 M incubated for 48 hrs by SRB assay relative to control; format: functional; conditions: read-out: Activity
TK-10 = test: Antiproliferative activity against human TK-10 cells assessed as cell growth at 0.000001 M incubated for 48 hrs by SRB assay relative to control; format: functional; conditions: read-out: Activity
HT-29 = test: Antiproliferative activity against human HT-29 cells assessed as cell growth at 0.0000001 M incubated for 48 hrs by SRB assay relative to control; format: functional; conditions: dose 100 nM, read-out: Activity; summary of the method: as §1
DU-145 = test: Growth inhibition against human DU-145 cells assessed as total growth inhibitory concentration incubated for 48 hrs by sulforhodamine B assay; format: functional
SF-539 = test: Growth inhibition against human SF-539 cells incubated for 48 hrs by sulforhodamine B assay; format: functional

## COc1ccc(-c2cn3ccnc3c(-c3ccc4ncn(C5CCCCC5)c4c3)n2)cc1
MDA-MB-435 [1]
  growth at 10 µM: 6%
NCI/ADR-RES
  growth at 10 µM: -4%
HCT-15
  growth at 10 µM: 9%
MDA-MB-231
  growth at 10 µM: 12%
COLO 205
  growth at 0.01 µM: 96%
RPMI-8226
  growth at 0.1 µM: 108%
CAKI-1 [2]
  growth at 0.1 µM: 90%
CCRF-CEM [3]
  growth at 0.01 µM: 106%
Calf thymus DNA
  KSV: 4.65 10^4/M
SK-MEL-28
  growth at 100 µM: 36%
UACC-257
  growth at 100 µM: 55%
U-251
  growth at 0.1 µM: 104%
ACHN
  CC50: > 100 µM
PC-3
  growth at 1 µM: 37%
MDA-MB-435 [4]
  growth at 0.01 µM: 92%
NCI-H460
  growth at 0.1 µM: 107%
CCRF-CEM [5]
  GI50: 1640 nM
OVCAR-5
  growth at 100 µM: 56%
Hs-578T
  growth at 10 µM: 6%
BT-549
  growth at 10 µM: -18%
Malme-3M
  GI50: 43.1 µM
CAKI-1 [6]
  GI50: 757 nM
UO-31 [7]
  growth at 1 µM: 55%
SNB-19
  CC50: > 100 µM
UO-31 [8]
  TGI: > 100 µM
SN12C
  growth at 10 µM: 16%
TK-10
  growth at 1 µM: 84%
HT-29
  growth at 0.1 µM: 92%
DU-145
  TGI: > 100000 nM
SF-539
  GI50: 569 nM

## c1ccc(Cn2cnc3ccc(-c4nc(-c5ccc6c(c5)ncn6C5CCCCC5)cn5ccnc45)cc32)cc1
MDA-MB-435 [1]
  growth at 10 µM: -32%
NCI/ADR-RES
  growth at 10 µM: -30%
HCT-15
  growth at 10 µM: -13%
MDA-MB-231
  growth at 10 µM: -63%
COLO 205
  growth at 0.01 µM: 95%
RPMI-8226
  growth at 0.1 µM: 113%
CAKI-1 [2]
  growth at 0.1 µM: 88%
CCRF-CEM [3]
  growth at 0.01 µM: 100%
Calf thymus DNA
  KSV: 1.19 10^4/M
SK-MEL-28
  growth at 100 µM: 13%
UACC-257
  growth at 100 µM: -27%
U-251
  growth at 0.1 µM: 107%
ACHN
  CC50: > 100 µM
PC-3
  growth at 1 µM: 75%
MDA-MB-435 [4]
  growth at 0.01 µM: 91%
NCI-H460
  growth at 0.1 µM: 108%
CCRF-CEM [5]
  GI50: 2180 nM
OVCAR-5
  growth at 100 µM: 21%
Hs-578T
  growth at 10 µM: 1%
BT-549
  growth at 10 µM: -82%
Malme-3M
  GI50: 2.54 µM
CAKI-1 [6]
  GI50: 2450 nM
UO-31 [7]
  growth at 1 µM: 78%
SNB-19
  CC50: > 100 µM
UO-31 [8]
  TGI: 4.55 µM
SN12C
  growth at 10 µM: -32%
TK-10
  growth at 1 µM: 97%
HT-29
  growth at 0.1 µM: 97%
DU-145
  TGI: 2100 nM
SF-539
  GI50: 1060 nM
